ChEMBL document CHEMBL2331079, “Antibacterial and antiplasmodial constituents of Beilschmiedia cryptocaryoides” (J Nat Prod, 2013)
Values after ≈ are worked out from the molar mass of the structure shown.

Legend:
Escherichia coli = assay: Antibacterial activity against Escherichia coli 6r3 by paper disk diffusion method; type: functional
Summary of the method: (§1)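 Strains taken from the lab's own culture collection. Tested by paper disk diffusion, following the group's earlier published method. Each MIC was determined in triplicate.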

Stutzerimonas stutzeri = assay: Antibacterial activity against Pseudomonas stutzeri A1501 by paper disk diffusion method; type: functional; summary of the method: as §1
Serratia plymuthica = assay: Antibacterial activity against Serratia plymuthica C48 by paper disk diffusion method; type: functional; summary of the method: as §1
[1] = tested on: Acinetobacter calcoaceticus; assay: Antibacterial activity against Acinetobacter calcoaceticus DSM 586 by paper disk diffusion method; type: functional; summary of the method: as §1
Plasmodium falciparum = assay: Antiplasmodial activity against chloroquine-sensitive Plasmodium falciparum NF54 after 48 hrs by [3H]-hypoxanthine incorporation assay; type: functional, organism-based
Summary of the method: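 Asexual blood-stage parasites in hypoxanthine-free RPMI 1640 with HEPES, NaHCO3, neomycin and Albumax, in human A+ erythrocytes (2.5% hematocrit, 0.3% parasitemia). Eleven 3-fold dilutions (100 to 0.002 μg/mL) from DMSO stocks. Incubated at 37 °C in 4% CO2/3% O2/93% N2. 3H-hypoxanthine (0.5 μCi) added at 48 h, then 24 h more. Read by scintillation counting. IC50 is the mean of two independent assays.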

L6 = assay: Cytotoxicity against rat L6 cells after 70 hrs by Alamar Blue assay; settings: L6, 70 h

SMILES | MIC (Escherichia coli) [µg/mL] | MIC (Stutzerimonas stutzeri) [µg/mL] | MIC (Serratia plymuthica) [µg/mL] | MIC [1] [µg/mL] | IC50 (Plasmodium falciparum) [µM] | IC50 (L6) [µM]
CC1(C)S[C@@H]2[C@H](NC(=O)[C@H](N)c3ccccc3)C(=O)N2[C@H]1C(=O)O [AMPICILLIN] | 5 (≈ 14.3 µM) | 20 (≈ 57.2 µM) | 20 (≈ 57.2 µM) | 5 (≈ 14.3 µM) | – | –
CCCCCC[C@@H]1[C@H]2C=C[C@H]3C(C(=O)O)=C[C@H](O)[C@@H]4C[C@@H]1[C@@H]2[C@H]43 [CRYPTOBEILIC ACID A] | 10 (≈ 31.6 µM) | > 50 | > 50 | > 50 | 17.7 | 59.5
CCCCCC[C@@H]1[C@H]2C=C[C@H]3C(C(=O)O)=C[C@@H](O)[C@@H]4C[C@@H]1[C@@H]2[C@H]43 [CRYPTOBEILIC ACID B] | 20 (≈ 63.2 µM) | 10 (≈ 31.6 µM) | > 50 | 20 (≈ 63.2 µM) | 5.35 | 20.4
O=C(O)C1=CC(=O)[C@@H]2C[C@H]3[C@H](Cc4ccc5c(c4)OCO5)[C@H]4C=C[C@@H]1[C@@H]2[C@H]43 [CRYPTOBEILIC ACID C] | > 50 | > 50 | > 50 | > 50 | 14 | 59.3
CCCCCC[C@@H]1[C@H]2C=C[C@@H]3[C@@H]4[C@H]2[C@H]1C[C@H]4C=C[C@H]3C(=O)O [CRYPTOBEILIC ACID D] | 50 (≈ 166 µM) | > 50 | > 50 | > 50 | 10.8 | 61
CN1CCN(c2cc3c(cc2F)c(=O)c(C(=O)O)cn3-c2ccc(F)cc2)CC1 [DIFLOXACIN] | 5 (≈ 12.5 µM) | 20 (≈ 50.1 µM) | 20 (≈ 50.1 µM) | 5 (≈ 12.5 µM) | – | –
COc1cc([C@@H]2c3cc4c(cc3[C@H](O)[C@H]3COC(=O)[C@H]23)OCO4)cc(OC)c1OC [PODOFILOX] | – | – | – | – | – | 0.008
O=C(O)[C@@H]1C=C[C@@H]2C[C@H]3[C@H](Cc4ccc5c(c4)OCO5)[C@H]4C=C[C@@H]1[C@@H]2[C@H]43 [TSANGIBEILIN B] | 50 (≈ 143 µM) | > 50 | > 50 | > 50 | 8.2 | 21.5
